Screening results deposited in PubChem by Broad Institute.
PDI inh: PDI (human) enzyme inhibition. P07237. PDI insulin aggregation turbidity, A650, 90 min. inhibition, % at 10 µM. actives 0.052% (n = 350,000). AID 588391;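 active = mean inhibition across replicates of 30% or more, whatever share of single replicates reach that level; inconclusive = mean inhibition below 30% while every single replicate reaches 30%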
ERp5 inh: blocks human ERp5 reductase activity on insulin | ERp5 insulin aggregation, absorbance 650 nm, 90 min | inhibition, % at 9.99 µM | actives 0.05% (n = 350,000) | Q15084;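 active = mean replicate inhibition above about 25%, with every replicate also reaching it, limit read from the data, passing the limit was not always enough; inconclusive = only one of those two criteria met; inactive = neither criterion met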
Target sequence (Q15084 whole entry, looked up): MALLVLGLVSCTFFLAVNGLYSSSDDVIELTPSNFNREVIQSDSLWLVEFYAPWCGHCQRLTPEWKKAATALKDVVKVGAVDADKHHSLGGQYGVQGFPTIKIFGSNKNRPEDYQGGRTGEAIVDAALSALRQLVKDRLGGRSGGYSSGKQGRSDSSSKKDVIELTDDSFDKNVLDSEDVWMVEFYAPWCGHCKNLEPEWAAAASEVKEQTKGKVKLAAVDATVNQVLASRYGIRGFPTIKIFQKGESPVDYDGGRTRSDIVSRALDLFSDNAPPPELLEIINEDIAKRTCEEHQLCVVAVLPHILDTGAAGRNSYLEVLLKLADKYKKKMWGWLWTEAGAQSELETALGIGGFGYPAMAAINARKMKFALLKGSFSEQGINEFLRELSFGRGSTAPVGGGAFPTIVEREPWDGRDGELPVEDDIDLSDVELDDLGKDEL
FGF22 binding: shifts melting point of recombinant human FGF22 | AID 651658 | activity (Tm shift, normalised), % at 9.99 µM | actives 1.5% (n = 340,000) | recombinant FGF22 thermal shift, SYPRO orange fluorescence; percent of sucrose octasulfate shift, DMSO zero;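 active = mean Tm shift, scaled 0 neutral to 100 positive control, at about 1.3% or above, every replicate too, limit read from the data; inconclusive = no clear call, values can overlap the other calls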
S100A4 MyoIIA: S100A4-myosin IIA interaction inhibition; P26447; S100A4/TAMRA-MyoIIA peptide fluorescence polarization; inhibition, % at 10.7 µM; actives 0.14% (n = 360,000); AID 652163;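 active = mean inhibition of at least 70% across replicates, with every replicate also reaching that level; inconclusive = mean inhibition reaches 70% but some replicates fall short; inactive = mean inhibition below 70%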
Target sequence (P26447 whole entry, looked up): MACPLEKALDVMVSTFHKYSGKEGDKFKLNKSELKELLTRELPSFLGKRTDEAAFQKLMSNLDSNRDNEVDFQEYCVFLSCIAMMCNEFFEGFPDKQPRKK
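Material: S100A4 monomer protein / Buffer or medium: 50 mM HEPES pH 7.2, 10 mM CaCl2, 100 mM KCl / Times: 5 min incubation before reading / Benchmarks: neutral control DMSO, positive control TFP / Reagent: labelled myosin peptide probe, 5 nM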
ERAP1 HTS inh: ERAP1 (human) enzyme inhibition; Q9NZ08; actives 0.15% (n = 340,000); recombinant ERAP1, Leu-AMC fluorescence, 60 min; inhibition, % at 10.7 µM;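 active = mean replicate inhibition of at least 30%, or all replicates individually reaching that 30% level; inactive = mean below 30% and not every replicate reaching it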;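 also: 0% = neutral control wells and 100% = L-leucinethiol positive control wells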
Numbers without * were called inactive; ? = inconclusive; · = no result given; + = active, no number. Only a selection was taken, and hits are over-represented in it overall.

SMILES	PDI inh	ERp5 inh	FGF22 binding	S100A4 MyoIIA	ERAP1 HTS inh
Cc1ccc2c(c1)C1C[N+](C)(CC(=O)c3ccc(Cl)cc3Cl)CCC1N2C(=O)c1ccc(F)cc1 (stereo unspecified)	9	0	0	2	22
O=C1NC(=O)N(Cc2ccco2)C(=O)/C1=C/c1cccn1CCOc1ccccc1Cl	-2	5	1	-13	1
C=C(C)CC1(CC)C(=O)NC(=S)NC1=O	-2	-1	44*	0	3
CCOP(=O)(OCC)c1cccc(OP(=O)(c2cccc([N+](=O)[O-])c2)c2cccc([N+](=O)[O-])c2)c1	1	1	0	0	·
Cc1cccc(C)c1OP(N)(=O)Oc1c(C)cccc1C	6	0	0	-15	6
CCOP(=O)(OCC)c1cccc(O)c1	-3	4	45*	-1	-2
CC(=O)N1CCCSC1=Nc1ccccc1	5	1	0	36	-3
Cc1cccc(OP(N)(N)=O)c1C	1	9	43*	-3	-3
CC(C)CC#Cc1ccc([C@@H]2[C@H]3CN(C(=O)Cc4ccccn4)CCCCN3[C@H]2CO)cc1	·	5	-1	-1	-1
CCCCCC[N+](=O)[O-]	·	-1	0	-5	1
O=C(c1ccc2c(c1)ncn2-c1ccc(F)cc1F)N1CCC2(CC1)OCCO2	-10	0	44*	-12	0
COc1ccc(OC(=O)N(C)C[C@H]2OCc3ccccc3-c3c(n(C)c4ccccc34)C(=O)N([C@H](C)CO)C[C@H]2C)cc1	·	5	·	3	0
CN1CC[C@]23c4c5ccc(OC6OC(C(=O)O)[C@@H](O)C(O)[C@H]6O)c4OC2C(O)C=CC3[C@H]1C5 (stereo partly specified)	-1	2	0	0	-3
O=c1[nH]sc2cc(F)ccc12	-6	-3	0	-1	31*
C=CCC1(CC)C(=O)NC(=S)NC1=O	2	2	0	-7	3
COc1ccc(OC(=O)N(C)C[C@H]2OCc3cnnn3CCCC(=O)N([C@H](C)CO)C[C@@H]2C)cc1	-1	-12	0	1	7
COc1cc2c(cc1OC)-c1c(OC)c(OC)cc3c1[C@H](C2)[N+](C)(C)CC3	-3	-3	0	1	79*
O=C(C[N+]12CCC(CC1)C(O)C2)c1ccc(Br)cc1 (stereo unspecified)	-10	3	0	-5	0
CC(=O)Nc1nc(CCl)cs1	-1	5	0	20	0
Cn1ncnc2c(=O)n(C)c(=O)nc1-2	175*	·	·	·	·
CCN(CC)C(=O)c1ccc(NC(=O)C2=C(C)OCCS2)cc1	-1	5	0	-13	-2
COC(=O)C1=C(c2ccc(F)cc2OCc2ccccc2)C[C@@H]2CC[C@H]1N2C(=O)NCCCOC(C)C	-11	-5	0	1	-3
COc1cccc(NC(=O)CN2CC(c3ccccc3)CC2=O)c1 (stereo unspecified)	·	1	0	1	0
CCN1CCN(C(=O)COc2ccc(S(=O)(=O)N3CCOCC3)cc2Cl)CC1	3	-3	0	-2	-3
N#CC1(c2ccccc2)CCN(C2CC(=O)N(c3ccc(F)cc3)C2=O)CC1 (stereo unspecified)	-2	·	·	·	·
SMILES	PDI inh	ERp5 inh	FGF22 binding	S100A4 MyoIIA	ERAP1 HTS inh
COc1cccc2c1C(=O)c1c(O)c3c(c(O)c1C2=O)CC(O)(C(C)=NO)CC3OC1CC(N)C(O)C(C)O1 (stereo unspecified)	?	-4	0	+	33*
CCCCCCCCCCCCCCCC[N+](C)(C)C	0	6	0	6	42*
O=S1(=O)CCN(CCc2c[nH]c3ccccc23)CC1	4	?	43*	-3	0
CCOc1ccc(-n2c(O)c(C=NCCN(CC)CC)c(=O)[nH]c2=O)cc1	6	·	·	·	·
c1cnc(N2CCNCC2)nc1	-6	-2	0	0	1
O=c1oc2ccccc2c(O)c1C(c1ccccn1)c1c(O)c2ccccc2oc1=O	0	-3	0	18	7
CC1=NN(c2ccccc2)C(=O)/C1=C/c1c(O)[nH]c(=O)[nH]c1=O	-4	2	1.4*	-5	3
c1ccc(-c2ccncc2)cc1	·	-7	0	99*	1
O=[N+]([O-])c1oc2ccc3ccccc3c2c1CCO	8	-2	0	0	3
O=C(CN1CC(c2ccccc2)CC1=O)NCc1ccc(F)cc1 (stereo unspecified)	·	3	43*	-2	1
C[N+]1(C)C2CCC1CC(OC(=O)C(CO)c1ccccc1)C2 (stereo unspecified)	3	-2	43*	-8	12
COc1ccc(-n2c(C)cc(C(=O)C[N+]34CCN(CC3)CC4)c2C)cc1	-4	6	43*	0	17
C[n+]1c(-c2ccccc2)c2cc(N)ccc2c2ccc(N)cc21	-9	2	-1	126*	9
COc1cc(C(=O)NN=Cc2ccc(N(CCCl)CCCl)cc2)cc(OC)c1OC	6	14	44*	3	-4
N#CC1(c2ccccc2)CCN(C2CC(=O)N(c3ccc4c(c3)OCO4)C2=O)CC1 (stereo unspecified)	14	-4	44*	0	-2
CCCCn1c(=O)c(C=Nc2cc([N+](=O)[O-])ccc2OC)c(O)n(CCCCl)c1=O	-3	-5	43*	-2	-2
c1ccc(Cc2cnc(N3CCNCC3)nc2)cc1	·	-3	0	-4	64*
CC(C)N=C(NC(C)C)N1CC1	-4	0	43*	2	-2
CC1=C(O)C(=O)C=C2C1=CC=C1C2(C)CCC2(C)C3CC(C)(C(=O)O)CCC3(C)CCC12C (stereo unspecified)	63*	11	0	-3	1
COc1ccccc1-n1c(O)c(C=NCCN2CCNCC2)c(=O)[nH]c1=O	3	·	·	·	·
CCN(CC)P(=O)(c1n(CC)cc[n+]1CC)N(CC)CC	0	1	0	0	109*
COC(=O)CCCCC1SCC(NC(=O)c2ccccc2)C1Cl (stereo unspecified)	1	2	0	-2	0
C[N+](C)(C)CC#CCN1CCCC1=O	9	-3	0	-2	73*
CCOC(=O)[C@@H]1[C@H]2COc3ccc(Br)cc3[C@H]2N2C(=O)N(c3cccc(C)c3)C(=O)[C@]12C	-1	1	0	-2	1
O=C1OCCC1C(=O)c1ccccc1 (stereo unspecified)	5	-10	44*	-1	0
O=c1[nH]c(=O)n(Cc2ccc(F)cc2)c(O)c1/C=N/Nc1ccccc1	6	1	0	-3	1
COc1cccc(C2(O)CCN(CC(=O)Nc3nc(C)cs3)CC2)c1	4	3	43*	2	0
CC(C)(C)NS(=O)(=O)c1ccc(OCC(=O)N2CCN(Cc3ccccc3)CC2)cc1	5	4	44*	-2	0
